Active and inactive are the calls of the source. The calls are words filed in the database; no cut-off is given here.
How the values were obtained:
[1] = molecular target: CDK2/Cyclin A2 (Homo sapiens) (UniProt P24941+P20248); experiment: Inhibition of human CDK2/cyclin A assessed as residual activity at 10 uM in presence of ATP by ADP-glo luminescent assay relative to control; assay type: protein-complex assay
Summary of the method: (§1)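 Human kinases assayed by ADP-Glo luminescence with 10 μM ATP, compound at 10 or 1 μM. Activity is expressed as % of maximal activity relative to a DMSO control, mean n = 2.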

[2] = molecular target: Cyclin-dependent kinase 5/CDK5 activator 1 (Homo sapiens) (UniProt Q00535+Q15078); experiment: Inhibition of human CDK5/p25 assessed as residual activity at 10 uM in presence of ATP by ADP-glo luminescent assay relative to control; assay type: protein-complex assay; summary of the method: as §1
[3] = molecular target: CDK9/cyclin T1 (Homo sapiens) (UniProt O60563+P50750); experiment: Inhibition of human CDK9/cyclin T assessed as residual activity at 10 uM in presence of ATP by ADP-glo luminescent assay relative to control; assay type: protein-complex assay; summary of the method: as §1
[4] = molecular target: T1, Glycogen synthase kinase-3 beta (Homo sapiens, UniProt P49841); experiment: Inhibition of human GSK3beta assessed as residual activity at 10 uM in presence of ATP by ADP-glo luminescent assay relative to control; summary of the method: as §1
[5] = molecular target: T1, Glycogen synthase kinase-3 beta; experiment: Inhibition of human GSK3beta assessed as residual activity at 1 uM in presence of ATP by ADP-glo luminescent assay relative to control; summary of the method: as §1
Leishmania major = experiment: Inhibition of Leishmania major CK1 assessed as residual activity at 1 uM in presence of ATP by ADP-glo luminescent assay relative to control
Plasmodium falciparum = experiment: Inhibition of Plasmodium falciparum GSK3 assessed as residual activity at 1 uM in presence of ATP by ADP-glo luminescent assay relative to control
Summary of the method: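 Recombinant P. falciparum GSK3, bacterially expressed, in buffer A (10 mM MgCl2, 1 mM EGTA, 1 mM DTT, 25 mM Tris-HCl pH 7.5, 50 μg/ml heparin). Substrate 0.010 μg/μl GS-1 peptide, 10 μM ATP, ADP-Glo luminescence. Compound at 10 or 1 μM; % residual activity vs DMSO control, mean n = 2.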

Sus scrofa = organism: Sus scrofa; experiment: Inhibition of porcine GSK3alpha/beta assessed as residual activity at 1 uM in presence of ATP by ADP-glo luminescent assay relative to control
Summary of the method: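 Porcine brain GSK3α/β, native and affinity-purified. Assayed by ADP-Glo luminescence with 10 μM ATP and 0.010 μg/μl GS-1 peptide substrate. Buffer A: 10 mM MgCl2, 1 mM EGTA, 1 mM DTT, 25 mM Tris-HCl pH 7.5, 50 μg/ml heparin. Compound tested at 10 or 1 μM. Result is % of maximal activity versus DMSO control, mean of n = 2.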

[6] = molecular target: T1, Glycogen synthase kinase-3 beta; experiment: ATP competitive inhibition of human GSK3beta at 500 nM in presence of ATP by ADP-glo luminescent assay
Summary of the method: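 HsGSK3β activity by ADP-Glo luminescence with 500 nM inhibitor, or without it, across ATP 3.125 to 100 μM. Residual activity is given as % of a DMSO control, mean (n = 3) ± SD.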

K562 [7] = experiment: Cell cycle arrest in human K562 cells assessed as accumulation at G0/G1 phase at 25 nM after 24 hrs by propidium iodide staining-based flow cytometric analysis (reference value: 21.4 %); assay type: functional
K562 [8] = experiment: Cell cycle arrest in human K562 cells assessed as accumulation at G0/G1 phase at 50 nM after 24 hrs by propidium iodide staining-based flow cytometric analysis (reference value: 21.4 %); assay type: functional
K562 [9] = experiment: Cell cycle arrest in human K562 cells assessed as accumulation at S phase at 25 nM after 24 hrs by propidium iodide staining-based flow cytometric analysis (reference value: […]); assay type: functional
K562 [10] = experiment: Cell cycle arrest in human K562 cells assessed as accumulation at G2/M phase at 25 nM after 24 hrs by propidium iodide staining-based flow cytometric analysis (reference value: 12.9 %); assay type: functional
K562 [11] = experiment: Cell cycle arrest in human K562 cells assessed as accumulation at G2/M phase at 100 nM after 24 hrs by propidium iodide staining-based flow cytometric analysis (reference value: 12.9 %); assay type: functional
HCT-116 [12] = experiment: Cell cycle arrest in human HCT-116 cells assessed as accumulation at G0/G1 phase at 200 nM after 24 hrs by propidium iodide staining-based flow cytometric analysis (reference value: 20.9 %); assay type: functional
HCT-116 [13] = experiment: Cell cycle arrest in human HCT-116 cells assessed as accumulation at S phase at 100 nM after 24 hrs by propidium iodide staining-based flow cytometric analysis (reference value: 47.6 %); assay type: functional
HCT-116 [14] = experiment: Cell cycle arrest in human HCT-116 cells assessed as accumulation at S phase at 500 nM after 24 hrs by propidium iodide staining-based flow cytometric analysis (reference value: 47.6 %); assay type: functional
HCT-116 [15] = experiment: Cell cycle arrest in human HCT-116 cells assessed as accumulation at G2/M phase at 200 nM after 24 hrs by propidium iodide staining-based flow cytometric analysis (reference value: 31.5 %); assay type: functional
[16] = molecular target: Glycogen synthase kinase-3 alpha (Homo sapiens, UniProt P49840); experiment: Inhibition of human GSK3alpha by ADP-Glo assay
[17] = Inhibition of human CDK10/cyclin M by ADP-Glo assay
HCT-116 [18] = experiment: Cell cycle arrest in human HCT-116 cells assessed as increase in accumulation at G0/G1 phase after 24 hrs by propidium iodide staining-based flow cytometric analysis; assay type: functional; details: dose 100-500 nM
PC-3 = experiment: Antiproliferative activity against human PC-3 cells assessed as reduction in cell viability incubated for 72 hrs by CellTiter-Blue fluorescence assay; details: PC-3, 72 h
SK-OV-3 = experiment: Antiproliferative activity against human SKOV3 cells assessed as reduction in cell viability incubated for 72 hrs by CellTiter-Blue fluorescence assay; details: SK-OV-3, 72 h
MIA PaCa-2 [19] = experiment: Antiproliferative activity against human MIA PaCa-2 cells assessed as reduction in cell viability incubated for 72 hrs by CellTiter-Blue fluorescence assay; details: MIA PaCa-2, 72 h
MIA PaCa-2 [20] = experiment: Potency index, ratio of flavopiridol IC50 to test compound IC50 for human MIA PaCa-2 cells assessed as reduction in cell viability incubated for 72 hrs by CellTiter-Blue resazurin fluorescence assay

T1 sequence (P49841 whole entry, looked up): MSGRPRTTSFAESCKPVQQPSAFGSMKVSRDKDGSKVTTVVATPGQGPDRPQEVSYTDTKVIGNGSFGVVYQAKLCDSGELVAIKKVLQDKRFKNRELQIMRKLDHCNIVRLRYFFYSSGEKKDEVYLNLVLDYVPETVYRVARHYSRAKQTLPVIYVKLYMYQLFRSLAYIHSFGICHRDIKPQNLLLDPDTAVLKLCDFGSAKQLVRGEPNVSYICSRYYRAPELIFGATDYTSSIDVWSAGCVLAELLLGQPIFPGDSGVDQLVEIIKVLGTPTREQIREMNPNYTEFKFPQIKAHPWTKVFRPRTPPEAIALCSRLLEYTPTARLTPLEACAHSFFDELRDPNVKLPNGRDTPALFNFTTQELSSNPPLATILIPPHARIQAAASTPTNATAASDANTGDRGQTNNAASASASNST
Glycogen synthase kinase-3 alpha, sequence (P49840 whole entry): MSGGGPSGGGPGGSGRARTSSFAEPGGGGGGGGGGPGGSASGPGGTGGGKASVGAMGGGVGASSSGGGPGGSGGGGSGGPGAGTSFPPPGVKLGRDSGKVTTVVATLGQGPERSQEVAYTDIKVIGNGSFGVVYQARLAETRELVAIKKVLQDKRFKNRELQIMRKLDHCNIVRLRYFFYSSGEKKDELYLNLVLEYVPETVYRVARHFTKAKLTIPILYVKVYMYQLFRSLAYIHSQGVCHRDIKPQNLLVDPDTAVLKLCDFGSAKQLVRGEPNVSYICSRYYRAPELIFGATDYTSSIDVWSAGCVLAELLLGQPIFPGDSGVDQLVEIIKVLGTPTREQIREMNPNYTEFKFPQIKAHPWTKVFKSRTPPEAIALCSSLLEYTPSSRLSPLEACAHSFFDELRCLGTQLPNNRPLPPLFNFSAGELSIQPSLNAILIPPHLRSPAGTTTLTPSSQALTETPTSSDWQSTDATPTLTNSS
Cyclin-dependent kinase 5/CDK5 activator 1 (Homo sapiens), sequence (Q00535 whole entry): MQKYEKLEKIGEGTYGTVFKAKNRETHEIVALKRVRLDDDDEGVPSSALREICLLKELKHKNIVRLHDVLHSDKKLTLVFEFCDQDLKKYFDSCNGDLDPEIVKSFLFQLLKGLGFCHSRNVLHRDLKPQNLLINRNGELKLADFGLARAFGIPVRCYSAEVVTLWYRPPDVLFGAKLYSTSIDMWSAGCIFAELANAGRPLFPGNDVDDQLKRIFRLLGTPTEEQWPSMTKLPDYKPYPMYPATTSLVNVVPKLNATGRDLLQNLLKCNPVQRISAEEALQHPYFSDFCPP
Cyclin-dependent kinase 5/CDK5 activator 1 (Homo sapiens), sequence (Q15078 99-307 partner limits assumed): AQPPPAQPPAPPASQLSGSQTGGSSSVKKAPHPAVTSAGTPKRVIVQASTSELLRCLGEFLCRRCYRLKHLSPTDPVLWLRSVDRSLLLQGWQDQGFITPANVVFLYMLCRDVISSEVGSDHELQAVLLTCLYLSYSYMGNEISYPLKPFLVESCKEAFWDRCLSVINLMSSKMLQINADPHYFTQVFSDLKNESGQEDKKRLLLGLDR

CN1CC=C(c2c(O)cc(O)c3c(=O)cc(-c4ccc(Sc5nc6ccccc6n5C)cc4Cl)oc23)CC1
Activity [1]: 30%
Activity [2]: 24%
Activity [3]: -2%
Activity [4]: 2%
Activity [5]: 12%
Activity (Leishmania major): 62%
Activity (Plasmodium falciparum): 80%
Activity (Sus scrofa): 31%
inhibition [6]: Active
Activity (K562 [7]): 20.7%
Activity (K562 [8]): 27.8%
Activity (K562 [9]): 68.6%
Activity (K562 [10]): 10.7%
Activity (K562 [11]): 28.7%
Activity (HCT-116 [12]): 26%
Activity (HCT-116 [13]): 48.7%
Activity (HCT-116 [14]): 25.1%
Activity (HCT-116 [15]): 30.9%
IC50 [16]: 70 nM
IC50 [17]: 149 nM
Activity (HCT-116 [18]): Dose-dependent effect
IC50 (PC-3): 85 nM
IC50 (SK-OV-3): 94 nM
IC50 (MIA PaCa-2 [19]): 52.9 nM
Ratio IC50 (MIA PaCa-2 [20]): <=6
